Series [1] concerns the target T1, Transient receptor potential cation channel subfamily M member 8 (Rattus norvegicus, UniProt Q8R455). Briefly: Antagonist activity at rat TRPM8 expressed in HEK293 cells assessed as reduction in menthol-induced calcium flux incubated for 60 mins by Fluo-4 NW-dye based fluorimetric assay. Format: cell-based. In a few lines:
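HEK293 cells stably expressing rat TRPM8, seeded 2 days ahead, loaded with Fluo-4 NW containing 2.5 mM probenecid; compounds in DMSO, 60 min at 37 °C in darkness. Four baseline cycles, 100 μM menthol stimulation, 15 further cycles read (ex 485/em 535 nm). Normalized to menthol + 10 μM AMTB coexposure; DMSO controls.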

The target of series [2] is T1, Transient receptor potential cation channel subfamily M member 8. Briefly: (§1) Antagonist activity at rat TRPM8 expressed in HEK293 cells assessed as reduction in menthol-induced channel currents by whole cell patch clamp method. It is filed as cell-based. In a few lines: (§2)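 HEK293 cells grown in DMEM/10% FBS, plated on poly-L-lysine coverslips, transiently transfected 24 h later with rat TRPM8 cDNA (3.6 μg) plus EGFP marker (total cDNA 4 μg). Whole-cell recordings 24 h post-transfection on EGFP-positive cells, 3–5 MΩ pipettes. Extracellular solution (mM): 138 NaCl, 5.4 KCl, 2 CaCl2, 1 MgCl2, 10 glucose, 10 HEPES, pH 7.4. Currents evoked by 500 μM menthol, monitored at +80 and −80 mV.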

Series [3] addresses Transient receptor potential cation channel subfamily V member 1 (Mus musculus) (UniProt Q704Y3). Kind of series: Antagonist activity at mouse TRPV1 expressed in human SH-SY5Y cells assessed as inhibition of capsaicin induced calcium influx at 0.001 to 100 uM incubated for 60 mins by Fluo-4 NW-dye based fluorimetric assay. Format: cell-based. In a few lines:
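SH-SY5Y cells stably expressing mouse TRPV1, seeded 2 days before, loaded with Fluo-4 NW plus 2.5 mM probenecid; compounds in DMSO added, 60 min at 37 °C in darkness. Four baseline cycles, then 10 μM capsaicin, recorded 15 more cycles (ex 485/em 535 nm). Signal normalized to capsaicin + 10 μM ruthenium red coexposure.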

Series [4] is described as follows: Apparent permeability of the compound in 0.01 M phosphate buffer at pH 7.4 at 0.5 mM after 24 hrs by PAMPA. Format: ADME. In a few lines:
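Donor at 0.5 mM, diluted from 10 mM DMSO stock into 0.01 M phosphate buffer pH 7.4. Filter coated with 1% phosphatidylcholine in dodecane; acceptor is 5% DMSO in phosphate buffer. Incubated 24 h at room temperature with gentle shaking. Acceptor analysed by HPLC-UV at 220 nm against no-membrane references. Papp from Faller-modified Sugano equation; triplicate, with propranolol and furosemide as references.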

The target of series [5] is Transient receptor potential cation channel subfamily M member 8 (Rattus norvegicus) (UniProt Q8R455). The description is as §1. Format: cell-based. Put shortly:
as §2

For series [6], the system named is Mus musculus. Briefly: Antinociceptive activity in sc dosed C57Bl/6J mouse assessed as inhibition of icilin induced wet-dog shakes pretreated 30 mins before icillin addition and measured after 30 mins by wet-dog shakes assay. It is filed as functional, organism-based. Put shortly: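 Male C57 mice, 5 weeks, ~30 g, acclimatized 30 min on two consecutive days. Compound (1, 10, 30 mg/kg; DMSO stock diluted in saline) or vehicle given s.c. 30 min before icilin 10 mg/kg i.p. (in 20% DMSO/1% Tween 80 in water). Gabapentin 25 mg/kg s.c. given 60 min before icilin. Wet-dog shakes counted over 30 min. Mean ± SEM, n = 6; two-way ANOVA with Bonferroni test.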

Series [7] concerns Mus musculus. Kind of series: Antinociceptive activity in C57Bl/6J mouse assessed as inhibition of icilin induced wet-dog shakes at 30 mg/kg, sc pretreated 30 mins before icillin addition and measured after 30 mins by wet-dog shakes assay. It is filed as functional. In a few lines:
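Male C57 mice, 5 weeks, ~30 g, acclimatized 30 min on two consecutive days. Compound (DMSO stock diluted in saline) given s.c. at 1, 10 or 30 mg/kg 30 min before icilin 10 mg/kg i.p. (20% DMSO/1% Tween 80). Wet-dog shakes counted over 30 min; mean ± SEM, n = 6; two-way ANOVA, Bonferroni.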

The subject of series [8] is Mus musculus. Kind of series: Antinociceptive activity in sc dosed C57/BL6 mouse assessed as inhibition of oxaliplatin induced cold allodynia administered as single dose injected into plantar surface of right hind paw on day 7 post oxaliplatin treatment and measured after 15 to 30 mins by acetone drop method. Format: functional, organism-based. Put shortly:
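Male C57 mice, 5 weeks, ~30 g. Oxaliplatin 6 mg/kg given on days 1, 3 and 5, with saline and 5% mannitol i.p.; tested on day 7. Antagonist stock in DMSO, diluted in saline, 0.1–1 μg injected in 25 μL into the plantar surface of the right hind paw. Acetone drop test after ~30 min habituation; paw sampled twice (~5 min apart) and averaged.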

Series [9] is described as follows: Chemical stability of compound in phosphate buffer at pH 7.4 after 15 to 60 mins by HPLC analysis. It is filed as physicochemical. Put shortly: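 DMSO stock (10 mg/mL) diluted 1:100 in phosphate buffer and stirred at 37 °C. At 15, 30 and 60 min, extracted with dichloromethane (1:1), dried under nitrogen, reconstituted in methanol and filtered. Analysed by C18 HPLC with a 0.1% TFA water/acetonitrile gradient (5–90% B over 7 min), 0.5 mL/min, 220 nm detection. Triplicate.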

Series [10] can be described thus: Drug metabolism in mouse serum assessed as (S)-2-(Dibenzylamino)-3-(1H-indol-3-yl)propanoic Acid formation after 15 to 60 mins by HPLC analysis. Format: ADME, cell-free. In a few lines:
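DMSO stock diluted 1:1000 in mouse serum (from retro-orbital blood) and stirred at 37 °C. Samples taken at 15, 30 and 60 min, extracted with dichloromethane, then analysed by C18 HPLC (0.1% TFA water/acetonitrile gradient, 220 nm) for parent and acid metabolite. Blank serum checked for interfering peaks; acetylsalicylic acid used to verify hydrolytic activity. Triplicate.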

Series [11] deals with Transient receptor potential cation channel subfamily M member 8 (Rattus norvegicus) (UniProt Q8R455). Briefly: Antagonist activity at rat TRPM8 expressed in HEK293 cells at 100 nM assessed as reduction in menthol-induced channel currents by whole cell patch clamp method. It is filed as cell-based.
Transient receptor potential cation channel subfamily M member 8 (Rattus norvegicus), sequence (Q8R455 whole entry, looked up): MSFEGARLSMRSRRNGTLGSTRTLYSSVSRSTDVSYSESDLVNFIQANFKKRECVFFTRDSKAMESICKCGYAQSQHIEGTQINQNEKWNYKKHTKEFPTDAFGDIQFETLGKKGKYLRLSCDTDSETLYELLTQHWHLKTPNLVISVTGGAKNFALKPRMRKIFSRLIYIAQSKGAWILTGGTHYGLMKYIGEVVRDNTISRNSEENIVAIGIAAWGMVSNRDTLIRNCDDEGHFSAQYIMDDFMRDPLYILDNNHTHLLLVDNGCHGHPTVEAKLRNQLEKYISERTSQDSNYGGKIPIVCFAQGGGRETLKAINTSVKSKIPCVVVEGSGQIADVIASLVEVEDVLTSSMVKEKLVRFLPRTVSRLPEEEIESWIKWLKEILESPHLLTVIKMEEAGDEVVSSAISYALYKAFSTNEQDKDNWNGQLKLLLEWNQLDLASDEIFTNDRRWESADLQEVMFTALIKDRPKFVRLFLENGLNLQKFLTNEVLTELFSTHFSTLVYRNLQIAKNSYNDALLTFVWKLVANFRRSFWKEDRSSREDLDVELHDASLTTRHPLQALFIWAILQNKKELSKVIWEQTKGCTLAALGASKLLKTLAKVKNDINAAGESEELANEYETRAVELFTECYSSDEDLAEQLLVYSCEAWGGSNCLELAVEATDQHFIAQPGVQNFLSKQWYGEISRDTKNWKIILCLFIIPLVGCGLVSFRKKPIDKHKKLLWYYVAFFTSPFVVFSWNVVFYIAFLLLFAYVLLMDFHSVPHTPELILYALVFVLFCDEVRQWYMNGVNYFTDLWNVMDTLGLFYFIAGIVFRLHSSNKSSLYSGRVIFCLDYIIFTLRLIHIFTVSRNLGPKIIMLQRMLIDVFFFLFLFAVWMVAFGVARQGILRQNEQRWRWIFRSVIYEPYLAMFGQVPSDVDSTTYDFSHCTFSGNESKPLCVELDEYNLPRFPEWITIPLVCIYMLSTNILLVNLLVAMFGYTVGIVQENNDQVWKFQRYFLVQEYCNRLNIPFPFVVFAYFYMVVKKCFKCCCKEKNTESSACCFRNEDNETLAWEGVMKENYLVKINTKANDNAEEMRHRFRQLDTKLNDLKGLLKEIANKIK
For series [12] the target is unchanged. Kind of series: Reversible antagonist activity at rat TRPM8 expressed in HEK293 cells at 100 nM assessed as reduction in menthol-induced channel currents measured after drug wash out by whole cell patch clamp method. It is filed as cell-based.
For series [13] the target is unchanged. Kind of series: Antagonist activity at rat TRPM8 expressed in HEK293 cells at 500 nM assessed as reduction in menthol-induced channel currents by whole cell patch clamp method. Format: cell-based. Put shortly: (§3)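 HEK293 cells transiently transfected with rat TRPM8 cDNA plus EGFP marker, recorded 24 h later by whole-cell patch clamp on EGFP-positive cells (3–5 MΩ pipettes). Extracellular (mM): 138 NaCl, 5.4 KCl, 2 CaCl2, 1 MgCl2, 10 glucose, 10 HEPES, pH 7.4. Currents evoked by 500 μM menthol, read at +80 and −80 mV; compound added during menthol exposure.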

For series [14] the target is unchanged. Kind of series: Reversible antagonist activity at rat TRPM8 expressed in HEK293 cells at 500 nM assessed as reduction in menthol-induced channel currents measured after drug wash out by whole cell patch clamp method. Format: cell-based. Put shortly:
as §3

Series [15] concerns Mus musculus. Kind of series: Antinociceptive activity in C57Bl/6J mouse assessed as inhibition of icilin induced wet-dog shakes at 25 mg/kg, sc pretreated 1 hr before icillin addition and measured after 30 mins by wet-dog shakes assay. It is filed as functional, organism-based. Put shortly: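 Male C57 mice, 5 weeks, ~30 g, acclimatized 30 min on two consecutive days. Gabapentin in saline, 25 mg/kg s.c. 60 min before icilin (10 mg/kg i.p. in 20% DMSO/1% Tween 80). Wet-dog shakes counted over 30 min; mean ± SEM, n = 6; two-way ANOVA with Bonferroni.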

Series [16] has as its target Transient receptor potential cation channel subfamily M member 8 (Homo sapiens, UniProt Q7Z2W7). Briefly: Antagonist activity at TRPM8 (unknown origin) assessed as reduction in menthol-induced calcium influx. Put shortly: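 HEK293 cells stably expressing rat TRPM8, seeded 2 days ahead, loaded with Fluo-4 NW plus 2.5 mM probenecid. Compounds in DMSO preincubated 60 min at 37 °C in the dark. Four baseline cycles, then stimulation with 100 μM menthol and 15 further read cycles (ex 485, em 535 nm). Signal normalized to menthol + 10 μM AMTB coexposure. DMSO vehicle controls.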

Activity calls are given as the source filed them. The rule behind the calls is not given here.

T1 sequence (Q8R455 whole entry): as the sequence (Q8R455 whole entry, looked up) above
Transient receptor potential cation channel subfamily V member 1 (Mus musculus), sequence (Q704Y3 whole entry): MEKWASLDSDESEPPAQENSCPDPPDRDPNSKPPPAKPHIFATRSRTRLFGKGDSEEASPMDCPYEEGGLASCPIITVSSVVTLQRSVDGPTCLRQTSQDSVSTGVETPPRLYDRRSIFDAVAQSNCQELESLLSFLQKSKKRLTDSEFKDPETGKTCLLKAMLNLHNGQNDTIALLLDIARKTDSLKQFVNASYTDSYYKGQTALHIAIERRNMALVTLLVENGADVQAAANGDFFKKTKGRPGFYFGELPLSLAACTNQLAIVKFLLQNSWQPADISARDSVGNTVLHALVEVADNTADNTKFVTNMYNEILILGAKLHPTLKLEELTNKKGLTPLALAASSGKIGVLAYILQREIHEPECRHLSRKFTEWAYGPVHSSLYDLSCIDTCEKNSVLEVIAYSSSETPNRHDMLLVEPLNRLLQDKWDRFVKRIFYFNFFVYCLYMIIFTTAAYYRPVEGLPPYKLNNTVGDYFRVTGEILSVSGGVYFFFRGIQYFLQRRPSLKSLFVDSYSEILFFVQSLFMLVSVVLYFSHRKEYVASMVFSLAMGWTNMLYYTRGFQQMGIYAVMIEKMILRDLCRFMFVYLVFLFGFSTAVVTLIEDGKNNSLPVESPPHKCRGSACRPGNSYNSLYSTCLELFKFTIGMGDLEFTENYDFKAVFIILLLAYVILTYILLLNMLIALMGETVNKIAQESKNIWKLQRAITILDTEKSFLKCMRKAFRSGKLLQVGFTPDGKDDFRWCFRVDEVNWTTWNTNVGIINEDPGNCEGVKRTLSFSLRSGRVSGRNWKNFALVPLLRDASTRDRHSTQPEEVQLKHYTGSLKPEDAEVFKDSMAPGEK
Transient receptor potential cation channel subfamily M member 8 (Homo sapiens, UniProt Q7Z2W7), sequence (Q7Z2W7 whole entry): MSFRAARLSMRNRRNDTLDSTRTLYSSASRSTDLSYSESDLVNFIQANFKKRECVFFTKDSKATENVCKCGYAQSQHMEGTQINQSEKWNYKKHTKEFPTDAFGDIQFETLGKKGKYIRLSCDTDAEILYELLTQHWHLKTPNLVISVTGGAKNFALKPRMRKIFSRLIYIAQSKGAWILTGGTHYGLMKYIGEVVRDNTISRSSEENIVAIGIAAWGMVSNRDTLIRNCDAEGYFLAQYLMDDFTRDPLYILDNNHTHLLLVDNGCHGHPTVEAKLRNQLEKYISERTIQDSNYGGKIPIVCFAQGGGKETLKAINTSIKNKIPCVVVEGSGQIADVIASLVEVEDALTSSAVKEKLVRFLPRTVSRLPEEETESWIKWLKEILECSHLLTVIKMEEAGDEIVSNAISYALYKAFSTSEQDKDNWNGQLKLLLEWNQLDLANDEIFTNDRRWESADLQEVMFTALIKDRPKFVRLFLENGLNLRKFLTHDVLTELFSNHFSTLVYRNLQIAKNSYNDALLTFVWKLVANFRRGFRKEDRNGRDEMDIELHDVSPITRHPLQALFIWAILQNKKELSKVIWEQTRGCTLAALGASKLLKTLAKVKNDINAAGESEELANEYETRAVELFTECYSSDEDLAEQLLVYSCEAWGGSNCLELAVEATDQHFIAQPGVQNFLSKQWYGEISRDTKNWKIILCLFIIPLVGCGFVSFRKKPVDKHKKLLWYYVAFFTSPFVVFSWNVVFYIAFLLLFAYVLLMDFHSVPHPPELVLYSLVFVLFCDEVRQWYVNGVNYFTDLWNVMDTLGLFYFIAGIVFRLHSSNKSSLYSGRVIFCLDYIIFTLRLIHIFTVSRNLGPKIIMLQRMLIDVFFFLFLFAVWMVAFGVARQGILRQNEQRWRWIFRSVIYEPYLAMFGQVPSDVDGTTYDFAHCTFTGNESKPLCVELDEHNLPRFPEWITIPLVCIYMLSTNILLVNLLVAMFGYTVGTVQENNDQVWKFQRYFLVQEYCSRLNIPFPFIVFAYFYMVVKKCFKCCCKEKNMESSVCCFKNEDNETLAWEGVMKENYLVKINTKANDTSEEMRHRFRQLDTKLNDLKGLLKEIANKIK

`Cn1cc(CCN(Cc2ccccc2)Cc2ccccc2)c2ccccc21`: the IC50 in [1] was found to be 3.3 µM.
Consider `COC(=O)[C@@H](Cc1c[nH]c2ccccc12)N(Cc1ccccc1)Cc1ccccc1`, for which the IC50 in series [2] came out at 865 nM.
For `O=[N+]([O-])c1ccc(CN2CCc3c([nH]c4ccccc34)C2c2ccccc2)cc1` (racemic), the concentration for half-maximal inhibition (IC50) in series [1] came out at 3.3 µM.
`COC(=O)[C@H](Cc1c[nH]c2ccccc12)N(Cc1ccccc1)Cc1ccccc1`: the results for the IC50 in series [1] and in series [2] were 0.04 µM and 0.2 nM, respectively. Also, in [3], the inhibition entry was “inactive”. In addition, the Papp at 24 h, 500 µM in series [4] was found to be 0.97 ×10⁻⁶ cm/s. Further, the inhibition entry (in [5]; with Mus musculus [6]; in the series on Mus musculus [8]) was “Dose-dependent effect” each time. In the series with Mus musculus [7], the inhibition in vivo at 30 mg/kg was found to be 63%. For the same compound, in [9], the Stability entry is “Stable”. In addition, in [10], the Drug metabolism result was “Metabolite_Detected”. The inhibition entry in series [11] and in series [12] was “Active” throughout.
For the compound `O=C(O)[C@H](Cc1c[nH]c2ccccc12)N(Cc1ccccc1)Cc1ccccc1`, in [1], the IC50 was determined as 8.2 µM. In addition, in series [4], the apparent permeability (Papp) at 24 h, 500 µM came out at 3.17 ×10⁻⁶ cm/s.
Consider `c1ccc(COc2ccc3[nH]cc(CCN(Cc4ccccc4)Cc4ccccc4)c3c2)cc1`, for which the half-inhibitory concentration (IC50) in [1] is 1.9 µM.
On to `c1ccc(CN(CCc2c[nH]c3ccccc23)CC2CCCCC2)cc1`, for which the IC50 was found to be 0.6 µM in series [1] and 3.5 nM in series [2]. Moreover, the inhibition entry in series [3] is “inactive”. Also, the inhibition entry in [5] is “Dose-dependent effect”. Moreover, the inhibition entry in series [13] and in [14] was “Active” throughout.
With `c1ccc(CN(CCc2c[nH]c3ccccc23)Cc2ccccc2)cc1`, in series [1], the concentration for half-maximal inhibition (IC50) is 3.2 µM.
As for `Cc1cccc(COc2ccccc2C(=O)N(CCCN)Cc2cccs2)c1`, the half-inhibitory concentration (IC50) in series [1] came to 6.5 µM.
As to `O=[N+]([O-])c1ccc(Sc2[nH]c3ccccc3c2CCN(Cc2ccccc2)Cc2ccccc2)c([N+](=O)[O-])c1`, the concentration for half-maximal inhibition (IC50) in [1] worked out at 2.2 µM.
With `c1cc2c3c(cccc3c1)CN(CCc1c[nH]c3ccccc13)C2`, in series [1], the concentration for half-maximal inhibition (IC50) amounted to 11.8 µM.
Turning to `NCC1(CC(=O)O)CCCCC1`, in the series on Mus musculus [15], the inhibition result was “Active”.
As to `O=C(CN1CCc2c([nH]c3ccccc23)C1c1ccccc1)c1ccccc1` (racemic), the IC50 in series [1] was 1.6 µM.
Turning to `CC(C)(C)c1ccc(NC(=O)N2CCN(c3ncccc3Cl)CC2)cc1`, the half-inhibitory concentration (IC50) in series [16] was 475 nM.
On to `O=C(O)c1ccc(CN2CCc3c([nH]c4ccccc34)C2c2ccccc2)cc1` (racemic), for which the IC50 in [1] is over 100 µM.
For `O=[N+]([O-])c1ccc(CN(CCc2c[nH]c3ccccc23)Cc2ccccc2)cc1`, the IC50 in series [1] came to 3 µM.

The record behind these values is ChEMBL document CHEMBL4251754, “Identification of a Potent Tryptophan-Based TRPM8 Antagonist With in Vivo Analgesic Activity” (J Med Chem, 2018).
